From ChEMBL document CHEMBL2346664, “Synthesis, characterization and in vitro anticancer evaluation of novel 1,2,4-triazolin-3-one derivatives” (2013)

What was measured:
Assay type in all cases: functional
U-251 = assay: Growth inhibition of human U251 cells assessed as cell growth at 10 '-5 M after 48 hrs by sulforhodamine B assay; conditions: U-251, 48 h, read-out: Activity
HOP-92 = assay: Growth inhibition of human HOP92 cells assessed as cell growth at 10 '-5 M after 48 hrs by sulforhodamine B assay; conditions: HOP-92, 48 h, read-out: Activity
BT-549 = assay: Growth inhibition of human BT549 cells assessed as cell growth at 10 '-6 M after 48 hrs by sulforhodamine B assay; conditions: BT-549, 48 h, read-out: Activity
Method in brief: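 Percent growth at each of the five concentrations of the 48 h continuous-exposure NCI SRB screen. Drug stocks were in DMSO at 400× the top final concentration and diluted in medium with gentamicin. Growth was calculated as [(Ti-Tz)/(C-Tz)]×100 when Ti ≥ Tz, or [(Ti-Tz)/Tz]×100 when Ti < Tz. Tz plates were fixed at drug addition; untreated wells served as control. Absorbance was read at 515 nm.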

SK-MEL-28 [1] = assay: Growth inhibition of human SK-MEL-28 cells assessed as growth inhibition at 10 uM after 48 hrs by sulforhodamine B assay; conditions: SK-MEL-28, 48 h, read-out: GI
CCRF-CEM = assay: Growth inhibition of human CCRF-CEM cells assessed as growth inhibition at 10 uM after 48 hrs by sulforhodamine B assay; conditions: read-out: GI
Method in brief: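 NCI-60 primary single-dose screen at 10^-5 M, 48 h continuous exposure. Adherent cells were fixed with cold TCA (10% final) and suspension cells with 16% final TCA, then stained with 0.4% SRB in 1% acetic acid. Bound dye was solubilized in 10 mM Tris base and read at 515 nm. Output is growth percent relative to untreated controls, and GI% is 100 minus growth percent.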

SNB-19 = assay: Growth inhibition of human SNB19 cells assessed as cell growth at 10 '-6 M after 48 hrs by sulforhodamine B assay; conditions: SNB-19, 48 h, read-out: Activity
[2] = Growth inhibition of human Hs 578T cells assessed as cell growth at 10 '-7 M after 48 hrs by sulforhodamine B assay; conditions: read-out: Activity
TK-10 [3] = assay: Growth inhibition of human TK10 cells assessed as cell growth at 10 '-7 M after 48 hrs by sulforhodamine B assay; conditions: TK-10, 48 h, read-out: Activity
UACC-257 = assay: Growth inhibition of human UACC257 cells assessed as cell growth at 10 '-7 M after 48 hrs by sulforhodamine B assay; conditions: UACC-257, 48 h, read-out: Activity
SF-539 = assay: Growth inhibition of human SF539 cells assessed as cell growth at 10 '-7 M after 48 hrs by sulforhodamine B assay; conditions: SF-539, 48 h, read-out: Activity
SW-620 = assay: Growth inhibition of human SW620 cells assessed as cell growth at 10 '-7 M after 48 hrs by sulforhodamine B assay; conditions: SW-620, 48 h, read-out: Activity
HT-29 = assay: Growth inhibition of human HT-29 cells assessed as cell growth at 10 '-7 M after 48 hrs by sulforhodamine B assay; conditions: HT-29, 48 h, read-out: Activity
CAKI-1 = assay: Growth inhibition of human CAKI-1 cells after 48 hrs by sulforhodamine B assay; conditions: CAKI-1, 48 h
Method in brief: (§1)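 NCI 60-cell-line five-dose screen at 0.01, 0.1, 1, 10 and 100 µM final. Cells were plated at 5,000–40,000/well and grown 24 h at 37 °C, 5% CO2, then exposed to drug continuously for 48 h. Adherent cells were fixed with cold TCA (10% final) and stained with SRB; absorbance read at 515 nm. GI50 is the concentration where [(Ti-Tz)/(C-Tz)]×100 = 50, with Tz plates fixed at drug addition.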

ACHN = assay: Growth inhibition of human ACHN cells after 48 hrs by sulforhodamine B assay; method in brief: as §1
IGROV-1 [4] = assay: Growth inhibition of human IGROV1 cells assessed as cell growth at 10 uM after 48 hrs by sulforhodamine B assay; conditions: IGROV-1, 48 h, read-out: Activity
RPMI-8226 = assay: Growth inhibition of human RPMI8226 cells assessed as cell growth at 10 '-4 M after 48 hrs by sulforhodamine B assay; conditions: RPMI-8226, 48 h, read-out: Activity
TK-10 [5] = assay: Growth inhibition of human TK10 cells assessed as cell growth at 10 '-5 M after 48 hrs by sulforhodamine B assay; conditions: TK-10, 48 h, read-out: Activity
IGROV-1 [6] = assay: Growth inhibition of human IGROV1 cells assessed as cell growth at 10 '-5 M after 48 hrs by sulforhodamine B assay; conditions: IGROV-1, 48 h, read-out: Activity
OVCAR-5 [7] = assay: Growth inhibition of human OVCAR5 cells after 48 hrs by sulforhodamine B assay; conditions: OVCAR-5, 48 h
SK-MEL-28 [8] = assay: Growth inhibition of human SK-MEL-28 cells after 48 hrs by sulforhodamine B assay; conditions: SK-MEL-28, 48 h
M14 = assay: Growth inhibition of human M14 cells after 48 hrs by sulforhodamine B assay; conditions: M14, 48 h
Method in brief: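 NCI 60-cell-line five-dose screen. Cells were plated at 5,000–40,000/well by doubling time and grown 24 h at 37 °C, 5% CO2. Time-zero plates were TCA-fixed. Drug from DMSO stock was tested at 0.01, 0.1, 1, 10 and 100 µM final for 48 h continuous exposure. Read-out was SRB at 515 nm. GI50 is the concentration giving 50% reduction in net protein increase versus untreated control.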

HL-60(TB) = assay: Growth inhibition of human HL-60(TB) cells after 48 hrs by sulforhodamine B assay; conditions: HL-60, 48 h
Method in brief: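 NCI 60-cell-line five-dose screen over 0.01, 0.1, 1, 10 and 100 µM, with 48 h continuous exposure at 37 °C and 5% CO2 after 24 h pre-incubation (5,000–40,000 cells/well). Cells were TCA-fixed (10% final for adherent, 16% for suspension), stained with SRB and read at 515 nm. GI50 was solved from [(Ti−Tz)/(C−Tz)]×100 = 50 against time-zero plates.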

SK-MEL-28 [9] = assay: Growth inhibition of human SK-MEL-28 cells assessed as cell growth at 10 '-5 M after 48 hrs by sulforhodamine B assay; conditions: SK-MEL-28, 48 h, read-out: Activity
OVCAR-5 [10] = assay: Growth inhibition of human OVCAR5 cells assessed as cell growth at 10 '-8 M after 48 hrs by sulforhodamine B assay; conditions: OVCAR-5, 48 h, read-out: Activity
SF-295 = assay: Growth inhibition of human SF295 cells assessed as cell growth at 10 '-8 M after 48 hrs by sulforhodamine B assay; conditions: SF-295, 48 h, read-out: Activity
[11] = read-out: LD50 (the source's name)

## Cc1cc(=O)oc2cc(OCCn3c(C)nn(-c4ccc(Cl)cc4)c3=O)ccc12
U-251
  growth at 10 µM: 27%
HOP-92
  growth at 10 µM: 55%
BT-549
  growth at 1 µM: 89%
SK-MEL-28 [1]
  inhibition of growth at 10 µM: 59.2%
CCRF-CEM
  inhibition of growth at 10 µM: 86.6%
SNB-19
  growth at 1 µM: 80%
[2]
  growth at 0.1 µM: 83%
TK-10 [3]
  growth at 0.1 µM: 101%
UACC-257
  growth at 0.1 µM: 101%
SF-539
  growth at 0.1 µM: 103%
SW-620
  growth at 0.1 µM: 98%
HT-29
  growth at 0.1 µM: 106%
CAKI-1
  GI50: 1000 nM
  TGI: > 1000 nM
CAKI-1; [11]
  CC50: > 1000 nM
ACHN
  GI50: 5590 nM
  TGI: > 1000 nM
ACHN; [11]
  CC50: > 1000 nM
IGROV-1 [4]
  growth at 10 µM: 59.7%
RPMI-8226
  growth at 100 µM: 45%
TK-10 [5]
  growth at 10 µM: 58%
IGROV-1 [6]
  growth at 10 µM: 61%
OVCAR-5 [7]
  GI50: 2190 nM
  TGI: > 1000 nM
OVCAR-5 [7]; [11]
  CC50: > 1000 nM
SK-MEL-28 [8]
  GI50: 3130 nM
  TGI: > 1000 nM
SK-MEL-28 [8]; [11]
  CC50: > 1000 nM
M14
  GI50: 2360 nM
  TGI: > 1000 nM
M14; [11]
  CC50: > 1000 nM
HL-60(TB)
  GI50: 2800 nM
SK-MEL-28 [9]
  growth at 10 µM: 33%
OVCAR-5 [10]
  growth at 0.01 µM: 105%
SF-295
  growth at 0.01 µM: 94%
